Laboratory results reported in ChEMBL document CHEMBL5584326, “Second-generation piperazine derivatives as promising radiation countermeasures” (RSC Med Chem, 2024).

Legend:
MRC5 = experiment: Cytotoxicity against human MRC5 cells assessed as reduction in cell viability at 100 uM measured after 48 hrs by WST-1 assay; format: toxicity, cell-based; details: mrc5, 48 h
Summary of the method: (§1)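 Cells kept at 37 °C in humidified 5% CO2, adherent lines under 10 passages, suspension lines under 20, exponential phase. Seeded at 1–50 × 10^3 cells per well, settled overnight, then a single 48 h exposure at 100 μM final. WST-1 read at 440 nm. Proliferation given as % of 0.1% DMSO mock control, mean of three independent experiments.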

PANC-1 = experiment: Cytotoxicity against human PANC-1 cells assessed as reduction in cell viability at 100 uM measured after 48 hrs by WST-1 assay; format: toxicity, cell-based; details: panc-1, 48 h; summary of the method: as §1
[1] = Cytotoxicity against human PBMC assessed as optimal non-toxic concentration required to show >=90 to 100% cell viability measured after 48 hrs by MTS assay; format: toxicity, cell-based; details: read-out: Activity
Summary of the method: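 PBMCs from a healthy donor were isolated on Histopaque-1077 and cultured in RPMI 1640 with 20% inactivated FBS. About 5×10^4 cells per well were exposed 48 h at 37 °C, 5% CO2 to 10–1000 μM. MTS was added 4 h before reading at 490 nm, blank subtracted, untreated control set to 100%. Concentration taken as viability ≥90% and not below control (P 0.05), mean of ≥3 measurements.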

MCF7 = experiment: Cytotoxicity against human MCF7 cells assessed as reduction in cell viability at 100 uM measured after 48 hrs by WST-1 assay; format: toxicity, cell-based; details: mcf7, 48 h; summary of the method: as §1
Jurkat = experiment: Cytotoxicity against human Jurkat cells assessed as reduction in cell viability at 100 uM measured after 48 hrs by WST-1 assay; format: toxicity, cell-based; summary of the method: as §1
HT-29 = experiment: Cytotoxicity against human HT-29 cells assessed as reduction in cell viability at 100 uM measured after 48 hrs by WST-1 assay; format: toxicity, cell-based; details: ht-29, 48 h; summary of the method: as §1
MOLT-4 = experiment: Cytotoxicity against human MOLT-4 cells assessed as reduction in cell viability at 100 uM measured after 48 hrs by WST-1 assay; format: toxicity, cell-based; details: molt-4, 48 h; summary of the method: as §1
SAOS-2 = experiment: Cytotoxicity against human SAOS-2 cells assessed as reduction in cell viability at 100 uM measured after 48 hrs by WST-1 assay; format: toxicity, cell-based; details: saos-2, 48 h; summary of the method: as §1
A549 = experiment: Cytotoxicity against human A549 cells assessed as reduction in cell viability at 100 uM measured after 48 hrs by WST-1 assay; format: toxicity, cell-based; details: a549, 48 h; summary of the method: as §1
Blood = experiment: Radioprotective activity against 3 Gy gamma radiation-induced DNA damage in human whole blood assessed as reduction in number of dicentric chromosomes per cell by measuring radioprotection factor at 1000 uM preincubated for 1 hr followed by 3 Gy gamma irradiation and measured after 48 hrs by giemsa staining based microscopic analysis relative to control; format: functional; details: time 49 hrs
Summary of the method: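 Heparinized whole blood from healthy male donors, 60 min compound pre-exposure, then single 3 Gy 60Co gamma dose at 0.6 Gy/min. After 30 min at 37 °C, cultured in RPMI 1640 with 20% FBS and 2% PHA. Colcemid 0.25 μg/ml added at 48 h, harvest at 50 h, KCl hypotonic, methanol:acetic acid fixation, 5% Giemsa. Automated metaphase scoring. RF = […].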

[2] = Cytotoxicity against human PBMC assessed as reduction in cell viability at 20 uM measured after 48 hrs by MTS assay; format: toxicity, cell-based
Summary of the method: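 PBMCs isolated from whole blood of a healthy donor by Histopaque-1077 density centrifugation, cultured in RPMI 1640 GlutaMAX with 20% inactivated FBS and penicillin/streptomycin. About 5×10^4 cells/well exposed to 10–1000 μM for 48 h at 37 °C, 5% CO2. MTS added 4 h before reading absorbance at 490 nm, cell-free medium blank subtracted. Untreated control set as 100%; mean of ≥3 independent measurements.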

SMILES | Activity (MRC5) | Activity (PANC-1) | MNTC at 48 h [1] | Activity (MCF7) | Activity (Jurkat) | Activity (HT-29) | Activity (MOLT-4) | Activity (SAOS-2) | Activity (A549) | PI (Blood) | Activity [2]
COc1ccc(OCC(O)CN2CCN(CCO)CC2)c([N+](=O)[O-])c1 (stereo not drawn) | Non-Toxic | Non-Toxic | 500 µM | Non-Toxic | Non-Toxic | Non-Toxic | Non-Toxic | Non-Toxic | Non-Toxic |  | 
O=[N+]([O-])c1cc(OCC(O)CN2CCN(CCO)CC2)ccc1Cl (stereo not drawn) | Non-Toxic | Non-Toxic | 200 µM | Non-Toxic | Non-Toxic | Non-Toxic | Non-Toxic | Non-Toxic | Non-Toxic |  | 
OCCN1CCN(CC(O)COc2ccc(Oc3ccc(F)cc3)cc2)CC1 (stereo not drawn) | Toxic | Toxic |  | Toxic | Toxic | Toxic | Toxic | Toxic | Toxic |  | 
COc1cc([N+](=O)[O-])ccc1OCC(O)CN1CCN(CCO)CC1 (stereo not drawn) | Non-Toxic | Non-Toxic | 500 µM | Non-Toxic | Non-Toxic | Non-Toxic | Non-Toxic | Non-Toxic | Non-Toxic |  | 
OCCN1CCN(CC(O)COc2ccc(F)cc2)CC1 (stereo not drawn) | Non-Toxic | Non-Toxic | 1000 µM | Non-Toxic | Non-Toxic | Non-Toxic | Non-Toxic | Non-Toxic | Non-Toxic | 1.53 | 
O=[N+]([O-])c1ccc(OCC(O)CN2CCN(CCO)CC2)c(F)c1 (stereo not drawn) | Non-Toxic | Non-Toxic | 500 µM | Non-Toxic | Non-Toxic | Non-Toxic | Non-Toxic | Non-Toxic | Non-Toxic |  | 
NCCCNCCSP(=O)(O)O [AMIFOSTINE] |  |  | 10 µM |  |  |  |  |  |  |  | Toxic
OCCN1CCN(CC(O)COc2cc(Cl)c(Cl)cc2Cl)CC1 (stereo not drawn) | Toxic | Toxic |  | Toxic | Toxic | Toxic | Toxic | Toxic | Toxic |  | 
OCCN1CCN(CC(O)COc2cccc(Cl)c2)CC1 (stereo not drawn) | Non-Toxic | Non-Toxic | 500 µM | Non-Toxic | Non-Toxic | Non-Toxic | Non-Toxic | Non-Toxic | Non-Toxic |  | 
